In ChEMBL document CHEMBL1142518, “Potential nicotinic acetylcholine receptor ligands from 2,4-methanoproline derivatives” (J Med Chem, 2008):
Active and inactive are the calls of the source. The calls are words filed in the database; no cut-off is given here.

Legend:
[1] = target: Neuronal acetylcholine receptor; alpha4/beta2 (Homo sapiens) (UniProt P17787+P43681); assay: Binding affinity to human nAChR-alpha-4-beta-2 in HEK293 cells; type: cell-based
Procedure, shortened: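 Cloned human α4β2 nAChR in HEK-293 cell membranes, tested by SPA radioligand binding. Used [3H]epibatidine 1 nM, WGA-coated PVT beads 1 mg/well and 30 µg membrane protein/well, in Tris-HCl buffer (50 mM, 150 mM NaCl, 5 mM KCl, pH 7.4). Nonspecific binding defined with 10 µM epibatidine. Incubated 2-4 h at room temperature and read by scintillation counting. 4-parameter logistic IC50 converted to Ki by Cheng-Prusoff.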

[2] = target: Neuronal acetylcholine receptor; alpha3/beta4 (Homo sapiens) (UniProt P30926+P32297); assay: Binding affinity to human nAChR-alpha-3-beta-4 in HEK293 cells; type: cell-based
Procedure, shortened: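 Scintillation proximity assay on membranes from HEK-293 cells expressing cloned human α3β4 nAChR. [3H]epibatidine 2 nM, WGA-coated PVT beads 1.5 mg/well, 30 µg membrane protein/well, in 50 mM Tris-HCl, 150 mM NaCl, 5 mM KCl, pH 7.4. Nonspecific binding defined with 10 µM epibatidine. Equilibrated 2-4 h at room temperature, then scintillation counted. IC50 from 4-parameter logistic fit, converted to Ki by Cheng-Prusoff.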

| SMILES | Activity [1] | Activity [2] |
| --- | --- | --- |
| c1ccc(OCC23CC(CN2)C3)cc1 | inactive | inactive |
| Cc1cc(/C=C/C23CC(CN2)C3)on1 | inactive | inactive |
| Cc1cc(C23CC(CN2)C3)on1 | inactive | inactive |
| Clc1ccc(OCC23CC(CN2)C3)cn1 | inactive | inactive |
| Cc1cc(CCC23CC(CN2)C3)on1 | inactive | inactive |
| c1cncc(OCC23CC(CN2)C3)c1 | inactive | inactive |
